This is a sample that favours compounds with a hit; in the whole collection about 3.1% have one here.
pPAFAH inh: pPAFAH (human) enzyme inhibition; inhibition, % at 3.39 µM; recombinant pPAFAH, FP-rhodamine probe fluorescence polarization; AID 463082; 330,000 tested, 1.5% active; Q13093;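 active means inhibition above the mean inhibition across the screen plus 3 SD, cut at about 25% in these data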;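 further: inhibitors block binding of the rhodamine activity-based probe so polarization drops; 0% = enzyme with DMSO and 100% = wells lacking pPAFAH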
PAFAH1B2 FP inh: inhibitors of human PAFAH1B2; 340,000 tested, 1.2% active; P68402; inhibition, % at 3.39 µM; recombinant PAFAH1B2, FP-rhodamine activity probe, fluorescence polarization;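 active means inhibition above the mean of all tested compounds plus 3 SD, cut at about 24% in these data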;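 further: 0% = enzyme with DMSO and 100% = wells lacking PAFAH1B2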
Target sequence (P68402 whole entry, looked up): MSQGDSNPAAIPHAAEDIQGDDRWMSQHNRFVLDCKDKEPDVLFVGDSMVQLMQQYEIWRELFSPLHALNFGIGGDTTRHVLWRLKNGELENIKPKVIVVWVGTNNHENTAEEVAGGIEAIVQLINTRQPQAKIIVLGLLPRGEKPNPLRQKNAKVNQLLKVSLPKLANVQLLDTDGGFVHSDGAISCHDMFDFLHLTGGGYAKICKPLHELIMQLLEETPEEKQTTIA
PAFAH2 inh: inhibitors of human PAFAH2. Q99487. 340,000 tested, 0.99% active. inhibition, % at 3.39 µM. recombinant PAFAH2, FP-rhodamine activity probe, fluorescence polarization;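 active means inhibition above the mean over all tested compounds plus 3 SD, cut at about 30% in these data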;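 further: inhibitors block probe labeling of enzyme so polarization drops; 0% = enzyme with DMSO and 100% = wells lacking PAFAH2 protein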
Apaf1 inhib: inhibitors of human Apaf-1 apoptosome. O14727. reconstituted apoptosome caspase-3 activity, DEVD-Rh110 fluorescence. inhibition, % at 20 µM. 330,000 tested, 0.71% active. AID 489030; active means inhibition of at least 40% at 20 µM;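 further: plate controls were DMSO wells for no effect and DEVD-CHO caspase inhibitor wells for full effect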
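Assay system – apoptosome proteins · Medium – Hepes buffer, pH 7.5 · Also added – cytochrome c with DEVD-Rh110 · Timing – 30 min compound preincubation, 50 min activation, room temperature · Detection – Rh110 fluorescence, excitation 480 nm, emission 540 nm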
PAFAH1B3 FP inh: blocks human PAF acetylhydrolase 1B catalytic subunit 3; inhibition, % at 3.39 µM; 340,000 tested, 0.28% active; Q15102; recombinant PAFAH1B3, FP-rhodamine probe, fluorescence polarization;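 active means inhibition above the screen-wide average of all tested compounds plus 3 SD, cut at about 25% in these data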;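 further: 0% = enzyme with DMSO only and 100% = wells lacking PAFAH1B3 protein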
Target sequence (Q15102 whole entry, looked up): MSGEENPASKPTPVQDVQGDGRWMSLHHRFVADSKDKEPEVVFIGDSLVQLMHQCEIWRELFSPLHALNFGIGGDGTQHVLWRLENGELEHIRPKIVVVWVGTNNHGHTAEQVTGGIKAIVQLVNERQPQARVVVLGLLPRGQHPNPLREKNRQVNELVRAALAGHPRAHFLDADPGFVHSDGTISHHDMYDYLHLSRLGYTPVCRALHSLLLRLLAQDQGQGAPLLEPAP
Apaf-1 inh conf: confirmation of Apaf-1 inhibitors; 1,800 tested, 25% active; inhibition, % at 20 µM; reconstituted apoptosome, caspase-3 DEVD-Rh110 fluorescence; shares compounds with Apaf1 inhib;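 active means mean inhibition of at least 40% at 20 µM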;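 further: plate controls were DMSO wells for no effect and DEVD-CHO caspase inhibitor control wells for full effect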
Rh110 interf inh: counter-screen for Apaf-1 inhibitors: fluorescence interference. shares compounds with Apaf1 inhib. Rh110 fluorescence interference, quenched caspase reaction. activation (fluorescence interference), % at 20 µM. 1,800 tested, under 10 active;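 active means signal rise of 40% or more at 20 µM, treated as a fluorescence artifact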
Fluor interf inh: Apaf-1 inhibitor counter-screen fluorescence artifact. shares compounds with Apaf1 inhib. fluorescence interference counterscreen, Apaf-1 assay format. IC50, µM. 460 tested, under 10 active; call rule not given here
PAFAH1B3 conf FP: PAFAH1B3 (human) inhibition, confirmed; shares compounds with PAFAH1B3 FP inh; recombinant PAFAH1B3, FP-Rh activity-based probe, fluorescence polarization; inhibition, % at 3.39 µM; 390 tested, 30% active; AID 493032;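 active means average inhibition over triplicate runs above the hit cutoff set in the earlier primary screen, cut at about 25% in these data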;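 further: 0% = enzyme with DMSO and 100% = wells lacking PAFAH1B3 protein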
The depositor's hits bear a star.

For CCc1ccc(NC2=CC(=O)C(=O)c3ccccc32)cc1 the results were PAFAH1B2 FP inh 8.9, PAFAH2 inh 17.9, Apaf1 inhib 91.7*, PAFAH1B3 FP inh 58.6*, Apaf-1 inh conf 85.7*, Rh110 interf inh 6.1, Fluor interf inh >100 and PAFAH1B3 conf FP 37.1*.
`CC(=O)Nc1ccc(S(=O)(=O)/N=C2\C(=O)c3ccccc3C([O-])=C2n2cc[n+](-c3ccccn3)c2)cc1` gave pPAFAH inh 7.4, PAFAH1B2 FP inh 11.4, PAFAH2 inh 7.2, Apaf1 inhib 84.2*, PAFAH1B3 FP inh 38.2*, Apaf-1 inh conf 75.6*, Rh110 interf inh 2.8, Fluor interf inh >100 and PAFAH1B3 conf FP 18.8.
`COc1ccc(CNC(=O)c2c(C)oc3c2C(=O)c2ccccc2C3=O)cc1` gave pPAFAH inh -1.8, PAFAH1B2 FP inh 8.4, PAFAH2 inh 24.5, Apaf1 inhib 67.2*, PAFAH1B3 FP inh 37.0*, Apaf-1 inh conf 71.4*, Rh110 interf inh 12.0, Fluor interf inh >100 and PAFAH1B3 conf FP 18.0.
For CCOC(=O)c1c(C)[nH]c(C)c1C(=O)COC(=O)c1cccc(S(=O)(=O)N(CC)CC)c1 the results were pPAFAH inh 1.9, PAFAH1B2 FP inh 1.9, PAFAH2 inh 1.4, Apaf1 inhib 22.9 and PAFAH1B3 FP inh 3.7.
`O=C(NN=c1c(=O)c2ccccc2c1=O)c1ccccc1` gave pPAFAH inh -0.9, PAFAH1B2 FP inh 1.5, PAFAH2 inh 3.0, Apaf1 inhib 96.4*, PAFAH1B3 FP inh 37.5*, Apaf-1 inh conf 98.2*, Rh110 interf inh 0.7, Fluor interf inh >100 and PAFAH1B3 conf FP 31.7*.
Cc1ccc(N(CC(=O)NCc2ccco2)C(=O)CCC(=O)Nc2nccs2)cc1C was read as pPAFAH inh 4.8, PAFAH1B2 FP inh 7.7, PAFAH2 inh -8.8, Apaf1 inhib 8.7 and PAFAH1B3 FP inh 11.4.
O=C(Cn1nc(-c2ccc3c(c2)OCCO3)ccc1=O)Nc1cccc(NC(=O)c2ccccn2)c1 was read as pPAFAH inh 3.4 and Apaf1 inhib -9.3.
For CSc1cc(C)c(OCC(=O)Nc2c(C)nn(C)c2C)c(C)c1 the results were pPAFAH inh -2.4, PAFAH1B2 FP inh 0.9, PAFAH2 inh 1.8, Apaf1 inhib 10.3 and PAFAH1B3 FP inh 5.3.
For CC(=O)N(C1=C(Cl)C(=O)c2ccccc2C1=O)C1CCCCC1 the results were pPAFAH inh 0.9, PAFAH1B2 FP inh 4.3, PAFAH2 inh 4.9, Apaf1 inhib 85.4*, PAFAH1B3 FP inh 33.0*, Apaf-1 inh conf 90.0*, Rh110 interf inh 5.0, Fluor interf inh >100 and PAFAH1B3 conf FP 17.8.
`CCCCCN(C(=O)CCC(=O)OCc1ccc(C(C)C)cc1)c1c(N)n(CCCC)c(=O)[nH]c1=O` gave pPAFAH inh -1.8, PAFAH1B2 FP inh 3.0, PAFAH2 inh -1.9, Apaf1 inhib 6.7 and PAFAH1B3 FP inh 1.0.
CC1=NN(C(N)=S)C(=O)C1N=Nc1ccc(Cl)cc1Cl (stereo not drawn) was read as PAFAH1B2 FP inh -1.2, PAFAH2 inh 19.3, Apaf1 inhib 7.6 and PAFAH1B3 FP inh -2.3.
CCC(C)c1ccc(NC(=O)Nc2cnccn2)cc1 (stereo not drawn) was read as pPAFAH inh -5.3, PAFAH1B2 FP inh -1.3, PAFAH2 inh -7.4, Apaf1 inhib 13.4 and PAFAH1B3 FP inh 3.6.
COc1ccccc1N(/N=C1\Sc2ccccc2C1=O)C(C)=O was read as pPAFAH inh 11.0, PAFAH1B2 FP inh 9.6, PAFAH2 inh 4.4, Apaf1 inhib 82.6*, PAFAH1B3 FP inh 51.0*, Apaf-1 inh conf 72.7*, Rh110 interf inh 3.8, Fluor interf inh >100 and PAFAH1B3 conf FP 53.7*.
`O=C1C=C(Nc2ccccc2)c2ccccc2C1=O` gave PAFAH1B2 FP inh 8.8, PAFAH2 inh 6.8, Apaf1 inhib 91.9*, PAFAH1B3 FP inh 61.5*, Apaf-1 inh conf 91.5*, Rh110 interf inh -2.8, Fluor interf inh >100 and PAFAH1B3 conf FP 30.2*.
C=C(C)n1c(=O)n(Cc2ccccc2C)c2ccccc21 was read as pPAFAH inh 4.3, PAFAH1B2 FP inh 8.0, PAFAH2 inh -2.1, Apaf1 inhib 8.3 and PAFAH1B3 FP inh 7.7.
`O=C(Nc1cccc(Cl)c1)c1ccccc1` gave pPAFAH inh 1.8, PAFAH1B2 FP inh -8.5, PAFAH2 inh 9.9, Apaf1 inhib 10.9 and PAFAH1B3 FP inh 5.5.
For CC(C)C(OC(=O)C1=Cc2ccccc2OC1)C(=O)NCC1CCCO1 (stereo not drawn) the results were PAFAH1B2 FP inh 2.0, PAFAH2 inh 10.7 and PAFAH1B3 FP inh -1.0.
`CCc1ccc(S(=O)(=O)Nc2cc(SCC(=O)O)c(O)c3ccccc23)cc1` gave pPAFAH inh 9.2, PAFAH1B2 FP inh 18.1, PAFAH2 inh 21.8, Apaf1 inhib 71.3*, PAFAH1B3 FP inh 27.8*, Apaf-1 inh conf 29.3, Rh110 interf inh 4.4 and PAFAH1B3 conf FP 10.2.
For O=C1C(Cl)=C(N2CCC(C(=O)O)CC2)C(=O)c2ccccc21 the results were pPAFAH inh 12.8, PAFAH1B2 FP inh 22.5, PAFAH2 inh 20.8, Apaf1 inhib 74.9*, PAFAH1B3 FP inh 41.3*, Apaf-1 inh conf 52.6*, Rh110 interf inh 1.8, Fluor interf inh >100 and PAFAH1B3 conf FP 32.1*.
Screening COc1ccc(O[C@H]2C=C[C@@H](c3ccccc3)O[C@@H]2COC(=O)CC/C(C)=N/O[C@@H](C)c2cc(-c3c(C)cc(C)cc3C)no2)cc1 returned Apaf1 inhib 8.0.
Screening COC(=O)c1ccccc1NC1=C/C(=N\S(=O)(=O)c2cccs2)c2ccccc2C1=O returned pPAFAH inh 21.3, PAFAH1B2 FP inh 19.4, PAFAH2 inh 8.9, Apaf1 inhib 91.9*, PAFAH1B3 FP inh 55.0*, Apaf-1 inh conf 94.1*, Rh110 interf inh 13.9, Fluor interf inh >100 and PAFAH1B3 conf FP 51.6*.
For CC(C)n1cnc2c(NCc3ccccc3)cc(N[C@H](C)CO)cc21 the results were pPAFAH inh 9.7, PAFAH1B2 FP inh 12.3, PAFAH2 inh 18.5, Apaf1 inhib 96.7*, PAFAH1B3 FP inh 42.6*, Apaf-1 inh conf 95.6*, Rh110 interf inh 5.3, Fluor interf inh >100 and PAFAH1B3 conf FP 35.1*.
For Cc1cc(-c2ccc(C)c(S(=O)(=O)Nc3cc(C)on3)c2)on1 the results were pPAFAH inh 2.9, PAFAH1B2 FP inh 5.2, PAFAH2 inh 3.1, Apaf1 inhib -15.4 and PAFAH1B3 FP inh -0.6.

Compound activity (PubChem)
